Assay outcomes: PubChem BioAssay, several laboratories
SR-BI DiI-HDL act: activators of SR-BI mediated DiI-HDL uptake, primary screen, ldlA[mSR-BI] CHO cells, DiI fluorescence; 3 h; 100 = double the neutral-control signal; activation, % at 12.5 µM; 320,000 tested, 0.096% active; AID 504775, 2011;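 active = mean replicate activation of at least 60% and every replicate at or above 60%; inconclusive = mean or all-replicate condition met, but not both; inactive = mean below 60% and not all replicates reaching 60%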;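 also: 0% = median plate neutral-control signal and 100% = twice that signal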
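Assay system: LDL receptor-deficient CHO ldlA cells overexpressing murine SR-BI / Medium: BSA-supplemented, HEPES-buffered Ham's F12, pH 7.4 / Probe or stimulus: DiI-labelled HDL at 10 µg/mL final / Timing: compound with DiI-HDL co-incubation, 3 h at 37 °C / Technique: bottom-read cell fluorescence after medium removal, ex 550/em 595 nm / Measure: HDL uptake via cellular fluorescence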
A1 inh: caspase 3/7 activation in MEF A1-2A-BIM cells, primary screen, A1 inhibitor project, cell-based, luminescence, HTS | Caspase-Glo 3/7 luminescence, 3 h; percent of clofoctol response, vehicle zero | AID 2462, 2010 | caspase activation, % (no concentration beside the values) | 330,000 tested, 0.066% active;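 active = over half of replicate activation scores above 10%, or exactly half above 10 with the replicate mean above 10; inconclusive = replicate mean below 10 yet half the replicates above 10; inactive = over half of replicates below 10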
Vif imaging: HIV Vif self-association inhibitors, primary screen, imaging, HEK293T, single point | HEK293T cells, Vif self-association by quenched fluorescence, 24 h | inhibition, % at 7.49 µM | 340,000 tested, 0.35% active | AID 602346, 2012; in the data active = inhibition above about 50%, passing the limit was not always enough; inconclusive = no clear call, values can overlap the other calls; inactive = below about 31%
TAG inh: inhibitors of triacylglycerol accumulation, primary screen, cell-based, uHTS, fluorescence, H9c2; inhibition, % at 12.5 µM; 230,000 tested, 0.66% active; H9c2 cells, Nile Red lipid (TAG) fluorescence; cells loaded with 200 µM oleic acid;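 active = pattern-corrected inhibition of lipid staining of at least 50% with the nuclear-stain viability signal not falling by more than 50%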;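 also: 0% = DMSO wells and 100% = triacsin C control wells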
SR-BI DiI inh: inhibitors of SR-BI mediated HDL lipid uptake, primary screen, ldlA[mSR-BI] cells, fluorescence, single point | ldlA[mSR-BI] CHO cells, DiI-HDL uptake fluorescence, 3 h | 320,000 tested, 0.96% active | inhibition, % at 12.5 µM | AID 488896, 2010 | Scavenger receptor class B member 1 (Mus musculus), Q61009;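 active = mean replicate inhibition of at least 70% and a set share of replicates each scoring 70 or more; inconclusive = meets just one of the two criteria; inactive = fails both criteria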;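 also: 0% = median of neutral control wells and 100% = median of positive control wells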
Target sequence (Q61009 whole entry, looked up): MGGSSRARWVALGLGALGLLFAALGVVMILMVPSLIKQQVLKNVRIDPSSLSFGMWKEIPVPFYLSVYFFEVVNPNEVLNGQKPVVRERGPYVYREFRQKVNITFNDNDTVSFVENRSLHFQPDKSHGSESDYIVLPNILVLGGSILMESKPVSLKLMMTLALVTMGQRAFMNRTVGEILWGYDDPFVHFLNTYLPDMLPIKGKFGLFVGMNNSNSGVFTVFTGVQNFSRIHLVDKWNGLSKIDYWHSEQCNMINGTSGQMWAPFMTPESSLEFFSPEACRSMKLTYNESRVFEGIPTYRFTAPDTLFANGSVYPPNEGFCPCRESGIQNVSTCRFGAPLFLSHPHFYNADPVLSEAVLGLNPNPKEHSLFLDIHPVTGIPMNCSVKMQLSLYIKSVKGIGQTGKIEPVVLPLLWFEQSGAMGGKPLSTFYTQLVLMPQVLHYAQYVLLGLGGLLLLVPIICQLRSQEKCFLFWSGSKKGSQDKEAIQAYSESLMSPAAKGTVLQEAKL
H9c2 TAG conf: triacylglycerol accumulation inhibitors, retest, confirmation, cell-based, single concentration, Nile Red fluorescence, H9c2. inhibition, % at 12.5 µM. 990 tested, 71% active. shares compounds with TAG inh. H9c2 lipid accumulation; cells loaded with 200 µM oleic acid;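 active = mean inhibition across replicates of 40% or more; inactive = mean inhibition below 40%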;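 also: plate controls were DMSO only wells for no effect and Triacsin C treated wells for full effect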
Active calls of the source: *; ? = inconclusive; nt = not tested or not shown. An excerpt weighted towards active compounds, which were near 1.6% of everything screened.

SMILES	SR-BI DiI-HDL act	A1 inh	Vif imaging	TAG inh	SR-BI DiI inh	H9c2 TAG conf
COc1cc(OC)nc(Nc2nc(C(N)Cc3ccc(Cl)cc3)cs2)n1 (configuration not stated)	nt	nt	19	58*	nt	46*
Cc1ccc(-n2nnnc2CNC(=O)c2ccc([N+](=O)[O-])o2)cc1C	20	0	nt	60	-20	nt
CC1(c2ccccc2)NC(=O)N(NC(=O)COC(=O)c2cc(Br)ccc2O)C1=O (configuration not stated)	9	0	9	3	-9	nt
CC(C)C(=O)Nc1ccc(NC(=O)c2cccc3c(Br)cccc23)cc1	nt	1	-2	nt	nt	nt
C#CCOCCOCCOCCNc1nc(N2CCN(C(=O)[C@H](CCCCN)n3cc([C@@H](N)CO)nn3)CC2)nc(N2CCN(C(=O)[C@H](CCCCN)n3cc([C@@H](N)CC(C)C)nn3)CC2)n1	3	-1	-1	70*	-12	-1
Cc1ccc(-c2nn(-c3ccccc3)cc2CSC(=N)N)cc1	-26	1	10	53*	26	109*
CCCNC(=O)C(Cc1ccc(F)cc1)NC(=O)c1ccccc1 (configuration not stated)	14	1	-3	nt	-14	nt
Cc1cc(NC(=O)c2cc(-c3ccncc3)nc3c(C)cccc23)no1	-71	0	-1	64*	71*	66*
CCOC(=O)C1CCCCN1C(=O)c1cc2ccc(OC)cc2c2cc(OC)c(OC)cc12 (configuration not stated)	-69	nt	-14	54*	69	25
COc1cccc(NC(=O)N2CCc3nc(Nc4ccc(C(C)C)cc4)ncc3C2)c1	nt	nt	5	71*	nt	83*
CCC(C)(C)C1CCC2(CC1)NC(=O)N(CC(=O)NCCc1ccc(OC)c(OC)c1)C2=O (configuration not stated)	-50	0	-3	53*	50	50*
COc1ccc(S(=O)(=O)N(C)C)cc1NC(=O)c1ccc(OCC2CCCO2)cc1 (configuration not stated)	nt	nt	-2	-8	nt	nt
CCN(C(=O)COC(=O)c1cccc(NS(=O)(=O)c2ccc(F)c(F)c2)c1)C1CCS(=O)(=O)C1 (configuration not stated)	nt	1	nt	nt	nt	nt
COC(=O)C1=C(C)N(Cc2ccccc2)C(=NCc2ccc(OC)cc2)N[C@H]1c1ccccc1	-4	-2	-1	56*	4	17
COCCN(CC(=O)NC1CCCCC1)C(=O)/C=C/C(=O)c1ccc(OC)cc1O	-46	nt	-16	10	46	nt
Cc1cc(NCc2ccccn2)n2nc(C)c(-c3ccccc3)c2n1	-13	0	7	44	13	nt
CC1(C(=O)NCc2ccco2)Cc2c(-c3cccc(C(F)(F)F)c3)ccnc2O1 (configuration not stated)	nt	nt	-23	54*	nt	46*
COc1ccc(-c2ccc3[nH]c4c(c3c2)CCN2C[C@@H]([C@H](C)OC(=O)Nc3cc(Cl)cc(Cl)c3)[C@@H](N(C)C(=O)Nc3cc(Cl)cc(Cl)c3)C[C@@H]42)cc1	nt	nt	-1	73*	nt	84*
COCCNc1nc(NCc2ccc(NC(C)=O)cc2)c2sc(-c3ccccc3)cc2n1	nt	nt	4	53*	nt	123*
CCCOc1ccc(C(=O)N/N=C/c2c[nH]c3ccc(Br)cc23)cc1	-9	0	?	nt	9	nt
CCCC(=O)N1CCN(c2ccc(NC(=O)c3ccc([N+](=O)[O-])o3)cc2)CC1	-19	nt	30	101	19	nt
COc1cc2c(cc1NC(=O)Nc1cccc(C)c1)oc1ccccc12	-87	-1	-3	51*	87*	33
Cc1ccccc1Oc1cccc(C(=O)/C(C#N)=C/N(C)C)c1	-8	0	6	0	8	nt
C=CCC[C@H](Cc1ccc(F)cc1)C(=O)OC[C@H](C)NC(=O)[C@@H](CC=C)CC(=O)N[C@H](CO)Cc1ccccc1	-29	0	-2	55*	29	44*
CCN(CC)C(=O)[C@H]1C[C@H](CC(=O)NCCCn2ccnc2)C(=O)N2CCc3c([nH]c4cc(CCC(=O)N(C)C)ccc34)[C@]12C	11	nt	9	53*	-11	-10
SMILES	SR-BI DiI-HDL act	A1 inh	Vif imaging	TAG inh	SR-BI DiI inh	H9c2 TAG conf
CC(C)C[C@H](NC(=O)C1CCN(S(=O)(=O)c2ccccc2)CC1)C(=O)NCc1ccccn1	-3	0	2	nt	3	nt
Cc1ccc2c(c1)-n1c(nc3cc(Cl)ccc3c1=O)C(CC(C)C)NC2=O (configuration not stated)	nt	1	nt	nt	nt	nt
CCOc1ccc(CCNC(=O)c2cc3sccc3n2CC)cc1OCC	-71	1	-15	79*	?	40
Cc1cc(C)c2nc(-c3ccncc3)cc(C(=O)N3CCN(Cc4ccccc4Cl)CC3)c2c1	-28	0	-6	62*	28	59*
CCOC(=O)c1c(C)[nH]c(C(=O)OCC(=O)NCCc2ccc(OCC)c(OCC)c2)c1C	-76	2	-1	57*	?	63*
CC(=O)O[C@H]1C(=O)[C@]2(C)[C@H]([C@H](OC(=O)c3ccccc3)[C@]3(O)C[C@H](OC(=O)[C@H](O)[C@@H](NC(=O)c4ccccc4)c4ccccc4)C(C)=C1C3(C)C)[C@]1(OC(C)=O)CO[C@@H]1C[C@@H]2O	-4	-1	31	54*	4	57*
Cc1cc(C)c(S(=O)(=O)N2CCN(c3ccc([N+](=O)[O-])c(NCC4CCCO4)c3)CC2)c(C)c1 (configuration not stated)	-48	0	-12	nt	48	nt
CCOC(=O)c1sc(-c2ccc(Cl)cc2Cl)nc1O	-12	-1	3	-12	12	nt
CCOc1c(Br)cc(CNC2CCCCCCC2)cc1OC	-6	0	-2	70*	6	80*
COc1cc2c(cc1OC)C(C)N(C(=O)c1cc3c(C)cc(C)cc3[nH]1)CC2 (configuration not stated)	-19	-1	nt	54*	19	59*
CCc1nnc(NC(=O)C2CCCN2C(=O)Nc2ccc(Cl)cc2)s1 (configuration not stated)	nt	0	12	nt	nt	nt
Nc1ccc(Oc2ccc3c(c2)C(=O)NC3=O)cc1	32	0	1	2	-32	nt
O=C(Nc1cccc(NS(=O)(=O)c2ccc(S(=O)(=O)NC3CC3)cc2)c1)c1ccccn1	12	-1	-13	56*	-12	25
Cc1cc(C)cc(NC(=O)COC(=O)CN=C2NS(=O)(=O)c3ccccc32)c1	12	0	-3	-2	-12	nt
Cc1nn2c(NCc3ccccn3)c3c(nc2c1-c1ccccc1)CCC3	nt	0	0	61*	nt	40*
C=CCN1C(=O)c2ccc(C(=O)N(CCOC)c3c(N)n(CCCC)c(=O)[nH]c3=O)cc2C1=O	41	0	-1	1	-41	nt
CCN(C(=O)COC(=O)c1ccccc1NCCO)c1cccc2ccccc12	20	1	-2	-11	-20	nt
